For 21 compounds, IC50 results are on record in ChEMBL document CHEMBL3351902, “Design and synthesis of novel spin-labeled camptothecin derivatives as potent cytotoxic agents” (Bioorg Med Chem, 2014).

Common to all, as to format: functional, cell-based
One assay concerns KB. As to the kind of experiment: Cytotoxicity against human KB cells after 72 hrs by SRB assay.
Another assay concerns MDA-MB-231. Briefly: Cytotoxicity against human MDA-MB-231 cells after 72 hrs by SRB assay. In a few lines:
(§1)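 Cells grown in RPMI-1640 with 2 mM L-glutamine, 25 mM HEPES, 10% heat-inactivated FBS, penicillin/streptomycin and amphotericin B, 5% CO2. Seeded at 4.0–7.5 × 10^3 cells/well into medium containing graded sample concentrations, 72 h at 37 °C. Fixed with 10% TCA for 30 min, stained 0.04% SRB for 30 min, dye solubilized in 10 mM Tris base, absorbance at 515 nm. Triplicate runs with duplicate samples, mean IC50 ± SD.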

Assay [1] in a line: Cytotoxicity against human KBVIN cells after 72 hrs by SRB assay. Summed up: as §1
For orientation: In SRB staining, fixed cells bind dye roughly in proportion to their protein.

Another assay deals with A549. As to the kind of experiment: Cytotoxicity against human A549 cells after 72 hrs by SRB assay.

pIC50: −log10 of the molar value.

With `CC[C@@]1(OC(=O)CN/C(CCOC2CC(C)(C)N([O])C(C)(C)C2)=N/S(=O)(=O)c2ccc3ccccc3c2)C(=O)OCc2c1cc1n(c2=O)Cc2cc3ccccc3nc2-1`, the pIC50 is 6.24 in the assay with KB, 6.21 in the assay with MDA-MB-231, 6.48 in assay [1] (kbvin) and 6.32 with A549.

Turning to `CC[C@@]1(OC(=O)CN/C(CCOC2CC(C)(C)N([O])C(C)(C)C2)=N/S(=O)(=O)c2ccc(C)cc2)C(=O)OCc2c1cc1n(c2=O)Cc2cc3ccccc3nc2-1`, the pIC50 was 6.68 in the assay with KB, 6.35 in the assay on MDA-MB-231, 6.96 in assay [1] (kbvin) and 7.12 in the assay with A549.

Consider `CC[C@@]1(OC(=O)[C@@H](C)N/C(CCOC2CC(C)(C)N([O])C(C)(C)C2)=N/S(=O)(=O)c2ccc(C)cc2)C(=O)OCc2c1cc1n(c2=O)Cc2cc3ccccc3nc2-1`, for which the pIC50 in the assay on KB is 6.25; with MDA-MB-231, 6.28; in assay [1] (kbvin), 6.60; in the assay on A549 it was 6.35.

On to `CC[C@@]1(OC(=O)[C@H](N/C(CCOC2CC(C)(C)N([O])C(C)(C)C2)=N/S(=O)(=O)c2ccc(C)cc2)C(C)C)C(=O)OCc2c1cc1n(c2=O)Cc2cc3ccccc3nc2-1`, for which the negative-log IC50 (pIC50) (with KB; in the assay on MDA-MB-231; in assay [1] (kbvin); in the assay with A549) was below 6.00 each time.

Turning to `CC[C@@]1(OC(=O)CN/C(CCOC2CC(C)(C)N([O])C(C)(C)C2)=N/S(C)(=O)=O)C(=O)OCc2c1cc1n(c2=O)Cc2cc3ccccc3nc2-1`, the pIC50 is 7.15 with KB, 6.96 with MDA-MB-231, 7.05 in assay [1] (kbvin) and 7.23 with A549.

Consider `CC[C@@]1(OC(=O)CN/C(CCOC2CC(C)(C)N([O])C(C)(C)C2)=N/S(=O)(=O)CC)C(=O)OCc2c1cc1n(c2=O)Cc2cc3ccccc3nc2-1`, for which the pIC50 was 7.23 in the assay with KB, 7.10 in the assay on MDA-MB-231, 7.24 in assay [1] (kbvin) and 7.26 in the assay with A549.

For `CCCCS(=O)(=O)/N=C(\CCOC1CC(C)(C)N([O])C(C)(C)C1)NCC(=O)O[C@]1(CC)C(=O)OCc2c1cc1n(c2=O)Cc2cc3ccccc3nc2-1`, the negative logarithm of the IC50 (pIC50) with KB was 7.12; in the assay with MDA-MB-231, 6.64; in assay [1] (kbvin) it was 7.02; with A549, 7.21.

As to `CC[C@@]1(OC(=O)CN/C(CCOC2CC(C)(C)N([O])C(C)(C)C2)=N/S(=O)(=O)c2ccc(OC)cc2)C(=O)OCc2c1cc1n(c2=O)Cc2cc3ccccc3nc2-1`, the pIC50 is 6.96 in the assay with KB, 6.57 in the assay with MDA-MB-231, 7.02 in assay [1] (kbvin) and 7.09 in the assay on A549.

Take `CC[C@@]1(OC(=O)CN/C(CCOC2CC(C)(C)N([O])C(C)(C)C2)=N/S(=O)(=O)c2ccc(Cl)cc2)C(=O)OCc2c1cc1n(c2=O)Cc2cc3ccccc3nc2-1`: the negative-log IC50 (pIC50) in the assay with KB was 7.14; with MDA-MB-231 it was 6.72; in assay [1] (kbvin) it was 7.08; in the assay on A549, 7.20.

For the compound `CC[C@@]1(OC(=O)CN/C(CCOC2CC(C)(C)N([O])C(C)(C)C2)=N/S(=O)(=O)c2ccc(F)cc2)C(=O)OCc2c1cc1n(c2=O)Cc2cc3ccccc3nc2-1`, the pIC50 was 6.92 in the assay on KB, 6.57 with MDA-MB-231, 7.00 in assay [1] (kbvin) and 7.07 with A549.

Turning to `CC[C@@]1(OC(=O)CN/C(CCOC2CC(C)(C)N([O])C(C)(C)C2)=N/S(=O)(=O)c2ccc([N+](=O)[O-])cc2)C(=O)OCc2c1cc1n(c2=O)Cc2cc3ccccc3nc2-1`, the negative-log IC50 (pIC50) with KB is 7.23; in the assay on MDA-MB-231 it was 7.00; in assay [1] (kbvin), 7.14; in the assay with A549, 7.24.

On to `CC[C@@]1(OC(=O)[C@@H](CC(C)C)N/C(CCOC2CC(C)(C)N([O])C(C)(C)C2)=N/S(=O)(=O)c2ccc(C)cc2)C(=O)OCc2c1cc1n(c2=O)Cc2cc3ccccc3nc2-1`, for which the pIC50 with KB was 6.15; in the assay on MDA-MB-231, 6.08; in assay [1] (kbvin) it was 6.13; in the assay on A549, 6.21.

As to `CCC(C)[C@@H](N/C(CCOC1CC(C)(C)N([O])C(C)(C)C1)=N/S(=O)(=O)c1ccc(C)cc1)C(=O)O[C@]1(CC)C(=O)OCc2c1cc1n(c2=O)Cc2cc3ccccc3nc2-1` (stereo partly specified), the pIC50 (in the assay on KB; with MDA-MB-231; in assay [1] (kbvin); with A549) was below 6.00 throughout.

On to `CC[C@@]1(OC(=O)[C@@H](Cc2ccccc2)N/C(CCOC2CC(C)(C)N([O])C(C)(C)C2)=N/S(=O)(=O)c2ccc(C)cc2)C(=O)OCc2c1cc1n(c2=O)Cc2cc3ccccc3nc2-1`, for which the pIC50 in the assay on KB was 6.51; with MDA-MB-231, 6.30; in assay [1] (kbvin), 7.00; with A549, 6.77.

As to `CC[C@@]1(OC(=O)CN/C(CCOC2CC(C)(C)N([O])C(C)(C)C2)=N/S(=O)(=O)c2cccs2)C(=O)OCc2c1cc1n(c2=O)Cc2cc3ccccc3nc2-1`, the negative logarithm of the IC50 (pIC50) is 7.20 in the assay on KB, 6.96 in the assay on MDA-MB-231, 7.08 in assay [1] (kbvin) and 7.20 with A549.

`CC[C@@]1(OC(=O)CN/C(CCOCC2CC(C)(C)N([O])C(C)(C)C2)=N/S(=O)(=O)c2ccc(C)cc2)C(=O)OCc2c1cc1n(c2=O)Cc2cc3ccccc3nc2-1`: the pIC50 in the assay with KB is 7.10; with MDA-MB-231, 7.04; in assay [1] (kbvin) it was 7.08; in the assay on A549, 7.21.

Turning to `CC[C@@]1(OC(=O)CN/C(CCOCC2=CC(C)(C)N([O])C2(C)C)=N/S(C)(=O)=O)C(=O)OCc2c1cc1n(c2=O)Cc2cc3ccccc3nc2-1`, the pIC50 in the assay on KB was 7.08; with MDA-MB-231 it was 6.99; in assay [1] (kbvin) it was 7.08; in the assay with A549, 7.20.

`CC[C@@]1(OC(=O)CN/C(CCOCC2=CC(C)(C)N([O])C2(C)C)=N/S(=O)(=O)c2ccc(C)cc2)C(=O)OCc2c1cc1n(c2=O)Cc2cc3ccccc3nc2-1`: the negative-log IC50 (pIC50) in the assay with KB is 7.04; in the assay with MDA-MB-231 it was 6.92; in assay [1] (kbvin) it was 7.03; in the assay with A549 it was 7.13.

In the case of `CC[C@@]1(OC(=O)CN/C(CCOCC2=CC(C)(C)N([O])C2(C)C)=N/S(=O)(=O)c2ccc(OC)cc2)C(=O)OCc2c1cc1n(c2=O)Cc2cc3ccccc3nc2-1`, the pIC50 is 6.89 in the assay with KB, 6.74 in the assay on MDA-MB-231, 6.82 in assay [1] (kbvin) and 7.05 with A549.

Regarding `CC[C@@]1(OC(=O)CN/C(CCOCC2=CC(C)(C)N([O])C2(C)C)=N/S(=O)(=O)c2ccc(F)cc2)C(=O)OCc2c1cc1n(c2=O)Cc2cc3ccccc3nc2-1`, the pIC50 with KB is 6.92; with MDA-MB-231, 6.85; in assay [1] (kbvin) it was 7.02; with A549, 7.11.

With `CC[C@@]1(O)C(=O)OCc2c1cc1n(c2=O)Cc2cc3c(CN(C)C)c(O)ccc3nc2-1` [TOPOTECAN], the pIC50 in assay [1] (Homo sapiens, KBVIN, 72 h) was 6.40.

As usually defined, the pIC50 is the IC50 on a negative log10 scale, so that one unit is a factor of ten. Low values mean a large IC50, high ones a small IC50.
